Data from ChEMBL document CHEMBL3745614, “Potent and selective N-(4-sulfamoylphenyl)thiourea-based GPR55 agonists” (Eur J Med Chem, 2016).
pEC50: −log10 of the molar value.

How the values were obtained:
[1] = biological target: Cannabinoid receptor 1 (Homo sapiens) (UniProt P21554); experiment: Agonist activity at CBR1 (unknown origin) assessed as [35S]GTPgammaS binding at 10 uM by […] assay relative to control; assay type: functional
[2] = biological target: Cannabinoid receptor 1 (Homo sapiens) (UniProt P21554); experiment: Antagonist activity at human CBR1 assessed as [35S]GTPgammaS binding at 10 uM by radiometric assay relative to control; design: scale not given: the % may be the effect or the level left
[3] = biological target: T1, Fatty-acid amide hydrolase 1 (Homo sapiens) (UniProt O00519); experiment: Inhibition of human FAAH expressed in African green monkey COS-7 cell membranes using [3H]-AEA as substrate assessed as residual activity at 10 uM preincubated for 10 mins followed by substrate addition measured after 10 mins by liquid scintillation counting analysis relative to control
T1 sequence (whole entry): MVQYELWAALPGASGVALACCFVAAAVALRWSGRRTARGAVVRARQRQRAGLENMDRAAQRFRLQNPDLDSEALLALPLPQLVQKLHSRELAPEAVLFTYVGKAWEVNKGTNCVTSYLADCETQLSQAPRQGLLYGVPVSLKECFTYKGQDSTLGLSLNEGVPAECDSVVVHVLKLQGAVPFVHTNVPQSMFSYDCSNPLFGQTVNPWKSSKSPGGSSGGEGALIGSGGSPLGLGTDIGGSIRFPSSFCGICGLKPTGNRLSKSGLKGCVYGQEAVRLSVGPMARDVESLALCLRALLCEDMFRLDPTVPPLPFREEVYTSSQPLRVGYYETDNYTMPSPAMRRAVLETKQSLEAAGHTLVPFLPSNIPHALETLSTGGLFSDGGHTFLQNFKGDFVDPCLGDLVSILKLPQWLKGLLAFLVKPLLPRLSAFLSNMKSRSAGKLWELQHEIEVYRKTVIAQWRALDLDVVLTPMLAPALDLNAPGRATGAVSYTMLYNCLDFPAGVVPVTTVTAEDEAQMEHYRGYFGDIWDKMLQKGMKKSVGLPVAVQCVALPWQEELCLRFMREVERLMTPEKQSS
Method in brief: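 Membranes of COS-7 cells overexpressing hFAAH, 1 μg protein per incubation. Substrate 20 μM AEA including 10 nM [3H]AEA (60 Ci/mmol). Compounds tested at 10 μM.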

[4] = biological target: T2, Lysophosphatidylserine lipase ABHD12 (Homo sapiens) (UniProt Q8N2K0); experiment: Inhibition of human ABHD12 expressed in […] cells using 2-AG as substrate assessed as glycerol liberation at 10 uM preincubated for 30 mins followed by 2-AG addition measured for 90 mins by fluorescent glycerol assay relative to control; assay type: cell-based; design: scale not given: the % may be the effect or the level left
T2 sequence (whole entry): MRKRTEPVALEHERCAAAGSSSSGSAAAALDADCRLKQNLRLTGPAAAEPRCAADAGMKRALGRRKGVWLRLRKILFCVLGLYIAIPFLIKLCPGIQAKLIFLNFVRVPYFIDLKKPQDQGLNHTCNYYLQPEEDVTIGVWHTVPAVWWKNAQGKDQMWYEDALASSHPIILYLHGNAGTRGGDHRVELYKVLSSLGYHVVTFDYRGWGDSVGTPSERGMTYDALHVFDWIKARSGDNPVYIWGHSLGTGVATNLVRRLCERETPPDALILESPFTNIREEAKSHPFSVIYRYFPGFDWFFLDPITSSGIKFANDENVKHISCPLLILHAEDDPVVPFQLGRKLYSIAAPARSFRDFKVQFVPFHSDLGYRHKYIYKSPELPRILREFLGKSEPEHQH
Method in brief: (§1)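 Lysates of HEK293 cells transiently overexpressing hABHD6 or hABHD12, 0.3 μg protein/well. Pretreated 30 min with DMSO or compound, then 2-AG added (12.5 μM final). Glycerol release coupled enzymatically to H2O2-dependent resorufin formation; fluorescence (ex 530/em 590 nm) followed kinetically for 90 min.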

[5] = biological target: T2, Lysophosphatidylserine lipase ABHD12 (Homo sapiens); experiment: Inhibition of human ABHD12 expressed in […] cells using 2-AG as substrate assessed as glycerol liberation at 1 uM preincubated for 30 mins followed by 2-AG addition measured for 90 mins by fluorescent glycerol assay relative to control; assay type: cell-based; design: scale not given: the % may be the effect or the level left; method in brief: as §1
[6] = biological target: T3, Monoacylglycerol lipase ABHD6 (Homo sapiens) (UniProt Q9BV23); experiment: Inhibition of human ABHD6 expressed in […] cells using 2-AG as substrate assessed as glycerol liberation at 10 uM preincubated for 30 mins followed by 2-AG addition measured for 90 mins by fluorescent glycerol assay relative to control; assay type: cell-based; design: scale not given: the % may be the effect or the level left; method in brief: as §1
T3 sequence (whole entry): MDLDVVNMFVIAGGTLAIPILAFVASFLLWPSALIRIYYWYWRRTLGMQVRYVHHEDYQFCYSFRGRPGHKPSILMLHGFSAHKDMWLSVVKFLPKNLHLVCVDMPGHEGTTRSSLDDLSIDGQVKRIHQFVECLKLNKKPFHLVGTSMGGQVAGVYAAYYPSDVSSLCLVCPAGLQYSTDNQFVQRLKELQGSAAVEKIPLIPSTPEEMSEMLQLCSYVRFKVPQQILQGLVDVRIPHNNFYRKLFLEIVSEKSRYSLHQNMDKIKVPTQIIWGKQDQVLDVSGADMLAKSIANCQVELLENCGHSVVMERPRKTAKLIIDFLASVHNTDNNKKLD

[7] = biological target: Cannabinoid receptor 2 (Homo sapiens) (UniProt P34972); experiment: Antagonist activity at human CBR2 assessed as [35S]GTPgammaS binding at 10 uM by […] assay relative to control; assay type: functional; design: scale not given: the % may be the effect or the level left
Cannabinoid receptor 2 (Homo sapiens), sequence (P34972 whole entry): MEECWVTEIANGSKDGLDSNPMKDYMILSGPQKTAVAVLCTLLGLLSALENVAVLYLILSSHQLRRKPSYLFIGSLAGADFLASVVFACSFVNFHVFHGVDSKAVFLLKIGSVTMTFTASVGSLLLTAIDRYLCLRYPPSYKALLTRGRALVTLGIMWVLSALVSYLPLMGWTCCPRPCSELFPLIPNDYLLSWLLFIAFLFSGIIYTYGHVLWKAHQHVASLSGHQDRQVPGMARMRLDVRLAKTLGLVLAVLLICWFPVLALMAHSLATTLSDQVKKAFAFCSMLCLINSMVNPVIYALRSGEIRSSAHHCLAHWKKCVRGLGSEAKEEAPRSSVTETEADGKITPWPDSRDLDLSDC

[8] = biological target: T4, Monoglyceride lipase (Homo sapiens) (UniProt Q99685); experiment: Inhibition of human MGL expressed in […] cells using 2AG as substrate assessed as residual activity at 10 uM preincubated for 10 mins followed by substrate addition measured after 10 mins by HPLC analysis; assay type: cell-based
T4 sequence (whole entry): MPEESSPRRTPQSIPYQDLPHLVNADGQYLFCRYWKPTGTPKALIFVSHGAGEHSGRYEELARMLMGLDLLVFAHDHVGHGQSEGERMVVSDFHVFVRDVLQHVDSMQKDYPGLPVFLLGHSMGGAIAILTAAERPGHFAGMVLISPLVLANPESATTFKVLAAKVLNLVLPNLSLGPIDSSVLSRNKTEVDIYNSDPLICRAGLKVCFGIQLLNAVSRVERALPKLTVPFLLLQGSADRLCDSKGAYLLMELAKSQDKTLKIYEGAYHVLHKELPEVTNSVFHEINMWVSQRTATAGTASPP
Method in brief: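 Lysates of HEK cells overexpressing hMGL, 2.5 μg protein per incubation, substrate at 50 μM. Compounds tested at 10 μM.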

[9] = biological target: Cannabinoid receptor 2 (Homo sapiens) (UniProt P34972); experiment: Agonist activity at CBR2 (unknown origin) assessed as [35S]GTPgammaS binding at 10 uM by […] assay relative to control; assay type: functional
[10] = biological target: T3, Monoacylglycerol lipase ABHD6 (Homo sapiens); experiment: Inhibition of human ABHD6 expressed in […] cells using 2-AG as substrate assessed as glycerol liberation at 1 uM preincubated for 30 mins followed by 2-AG addition measured for 90 mins by fluorescent glycerol assay relative to control; assay type: cell-based; design: scale not given: the % may be the effect or the level left; method in brief: as §1
[11] = biological target: T5, G-protein coupled receptor 55 (Homo sapiens, UniProt Q9Y2T6); experiment: Agonist activity at human GPR55 expressed in CHOK1 cells at 10 uM by pathHunter beta-arrestin assay relative to control; assay type: cell-based; conditions: CHO-K1
T5 sequence (Q9Y2T6 whole entry): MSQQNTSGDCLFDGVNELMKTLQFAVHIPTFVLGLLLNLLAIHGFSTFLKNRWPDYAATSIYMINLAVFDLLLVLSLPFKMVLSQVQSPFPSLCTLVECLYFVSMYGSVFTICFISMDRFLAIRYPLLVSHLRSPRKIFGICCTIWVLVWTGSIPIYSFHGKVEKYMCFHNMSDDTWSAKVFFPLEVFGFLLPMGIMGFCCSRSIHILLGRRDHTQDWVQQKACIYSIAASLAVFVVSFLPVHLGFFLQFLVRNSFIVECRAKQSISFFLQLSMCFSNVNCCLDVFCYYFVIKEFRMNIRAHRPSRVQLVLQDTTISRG
Method in brief: (§2)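 PathHunter eXpress GPR55 CHO-K1 β-arrestin kit run per the kit protocol, compounds screened at 10 μM. Luminescence read and expressed as percentage of the signal from bovine liver LPI at 1 μM. Mean with range of two experiments, each done in duplicate.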

[12] = biological target: T5, G-protein coupled receptor 55; experiment: Agonist activity at human GPR55 expressed in CHOK1 cells at 10 uM by pathHunter beta-arrestin assay relative to LPI; assay type: cell-based; conditions: CHO-K1; method in brief: as §2
[13] = biological target: T5, G-protein coupled receptor 55; experiment: Agonist activity at human GPR55 expressed in HEK293 cells assessed as calcium signalling by fura 2-based digital epifluorescence microscopy; assay type: functional, cell-based
Method in brief: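 HEK293 cells stably expressing GPR55, grown on poly-L-lysine coated glass coverslips and serum-starved overnight. Compounds applied by bath perfusion in HEPES-buffered saline at 30-32 °C. Single-cell fura 2 ratiometric imaging (350/380 nm) every 5 s. Peak responses pooled from 24 cells (12 random cells from each of two experiments) per concentration; EC50 with 95% CI from concentration-response curves. ARA-LPI used as reference agonist.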

Cannabinoid receptor 1 (Homo sapiens), sequence (P21554 whole entry): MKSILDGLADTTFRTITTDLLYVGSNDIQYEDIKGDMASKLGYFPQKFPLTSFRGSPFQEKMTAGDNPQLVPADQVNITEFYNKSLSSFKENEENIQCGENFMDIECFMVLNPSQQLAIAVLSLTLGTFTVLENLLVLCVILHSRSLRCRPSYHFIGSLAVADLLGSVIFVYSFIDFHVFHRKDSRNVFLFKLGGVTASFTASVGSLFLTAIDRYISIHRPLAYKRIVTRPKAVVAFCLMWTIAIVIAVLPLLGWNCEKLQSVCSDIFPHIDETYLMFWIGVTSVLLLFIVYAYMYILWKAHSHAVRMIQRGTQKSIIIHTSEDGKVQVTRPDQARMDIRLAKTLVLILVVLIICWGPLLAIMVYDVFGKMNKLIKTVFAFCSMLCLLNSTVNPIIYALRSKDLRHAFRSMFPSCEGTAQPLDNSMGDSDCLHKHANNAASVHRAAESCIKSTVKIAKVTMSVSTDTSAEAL

Compound	Activity [1]	Activity [2]	Activity [3]	Activity [4]	Activity [5]	Activity [6]	Activity [7]	Activity [8]	Activity [9]	Activity [10]	Activity [11]	Activity [12]	pEC50 [13]
CC(C)NS(=O)(=O)c1ccc(NC(=S)NC(=O)c2ccc(-c3ccccc3)cc2)cc1	110%	92%	87%	65%	107%	34%	86%	98%	96%	95%	185%		
C=CCN(CC=C)S(=O)(=O)c1ccc(NC(=S)NC(=O)c2ccc([N+](=O)[O-])cc2)cc1	99%	91%	97%	62%	102%	53%	105%	104%	107%	102%	138%	93%	
O=C(NCCc1ccccc1)c1ccc(NC(=S)NC(=O)c2ccc(-c3ccccc3)cc2)cc1	98%	99%	85%		98%		103%	101%	99%	96%	99%	68%	< 5.00
COc1ccc(CNS(=O)(=O)c2ccc(NC(=S)NC(=O)c3ccc(-c4ccccc4)cc3)cc2)cc1	101%	99%	94%		100%		101%	105%	103%	101%	230%	157%	8.11
O=C(NC(=S)Nc1ccc(S(=O)(=O)NCc2ccc(F)cc2)cc1)c1ccc(-c2ccccc2)cc1	99%	91%	100%		96%		88%	98%	87%	95%	266%	185%	8.70
O=C(NCc1ccccc1)c1ccc(NC(=S)NC(=O)c2ccc(-c3ccccc3)cc2)cc1	116%	91%	83%		100%		88%	103%	111%	96%	100%	67%	< 5.00
C=CCNS(=O)(=O)c1ccc(NC(=S)NC(=O)c2ccc(-c3ccccc3)cc2)cc1	127%	94%	78%		100%		81%	96%	87%	99%	285%	194%	7.71
O=C(NC(=S)Nc1ccc(S(=O)(=O)NCc2ccco2)cc1)c1ccc(-c2ccccc2)cc1	100%	91%	91%		101%		99%	93%	97%	91%	246%	168%	8.70
Cc1ccc(CNS(=O)(=O)c2ccc(NC(=S)NC(=O)c3ccc(-c4ccccc4)cc3)cc2)cc1	105%	102%	94%		103%		103%	100%	118%	100%	220%	148%	7.91
O=C(NC(=S)Nc1ccc(S(=O)(=O)NCCc2ccccc2)cc1)c1ccc(-c2ccccc2)cc1	103%	91%	94%		101%		103%	99%	94%	99%	173%	117%	7.41
CC(C)CNS(=O)(=O)c1ccc(NC(=S)NC(=O)c2ccc(-c3ccccc3)cc2)cc1	119%	93%	105%	65%	95%	59%	86%	107%	85%	106%	242%	165%	7.51
Cc1ccc(C(=O)NC(=S)Nc2ccc(S(=O)(=O)NC(C)(C)C)cc2)cc1	105%	103%	103%	65%	100%	53%	96%	96%	100%	96%	102%	69%	
